# MC4R antagonist – human MC4R antagonism in cAMP assay | MC4R-expressing cells, MTII-stimulated cAMP, LANCE TR-FRET | inhibition, % at 6.5 µM | hit rate 0.48% among 360,000 | AID 540295;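 active = inhibition above its plate's cutoff, the mean of tested wells on that plate plus 3 SD, cut at about 29% in these data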
# Target sequence (P32245 whole entry, looked up): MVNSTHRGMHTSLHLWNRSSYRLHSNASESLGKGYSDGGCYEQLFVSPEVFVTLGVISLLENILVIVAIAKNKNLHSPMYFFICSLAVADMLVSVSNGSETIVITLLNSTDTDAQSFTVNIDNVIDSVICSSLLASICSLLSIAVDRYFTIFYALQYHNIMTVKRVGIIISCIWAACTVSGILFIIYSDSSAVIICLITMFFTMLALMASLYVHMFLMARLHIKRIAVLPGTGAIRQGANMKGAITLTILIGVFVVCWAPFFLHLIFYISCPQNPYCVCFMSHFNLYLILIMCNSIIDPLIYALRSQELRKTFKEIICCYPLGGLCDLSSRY
#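 Test system: U2OS cells stably expressing human melanocortin 4 receptor (MC4R); also added: Melanotan II challenge; compound: 6.5 µM single dose; timing: 30-min compound preincubation, 1-h Melanotan II challenge, 1-h detection, room temperature; signal: Eu-cAMP/anti-cAMP TR-FRET, emission 671 nm; repeats: one well per compound, no replicates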
# TAAR1 antag – human TAAR1 antagonism; Q96RJ0; CHO RD-HGA16 TAAR1, Fluo-8 calcium fluorescence, antagonist; inhibition, % at 3 µM; hit rate 1.5% among 360,000; AID 624466;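 active = inhibition above a per-plate cutoff, the mean inhibition of test compounds on that plate plus 3 SD, cut at about 49% in these data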
# Target sequence (Q96RJ0 whole entry, looked up): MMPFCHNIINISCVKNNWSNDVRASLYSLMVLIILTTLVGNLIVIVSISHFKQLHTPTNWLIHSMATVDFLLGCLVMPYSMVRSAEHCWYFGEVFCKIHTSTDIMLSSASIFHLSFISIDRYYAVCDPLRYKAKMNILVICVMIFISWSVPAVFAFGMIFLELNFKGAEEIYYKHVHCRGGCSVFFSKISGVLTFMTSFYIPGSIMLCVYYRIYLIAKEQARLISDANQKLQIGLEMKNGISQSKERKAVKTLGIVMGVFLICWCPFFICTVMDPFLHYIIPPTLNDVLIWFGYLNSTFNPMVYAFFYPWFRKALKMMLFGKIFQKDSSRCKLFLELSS
#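 Test system – hTAAR1-expressing CHO RD-HGA16 cells, Gα16-coupled · Reagent – β-PEA at EC80 concentration, post-compound challenge · Compound dosing – 3 µM, single point · Timing – 140 s kinetic read after compound, 140 s after agonist · Detection – Fluo-8 intracellular calcium dye fluorescence, real-time kinetic reads · Control set – DMSO and EC80 PEA controls · Repeats – n of 1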
# MC4R barr agon – activates human MC4R beta-arrestin recruitment. P32245. U2OS MC4R beta-arrestin complementation, luminescence; percent of melanotan II response, DMSO zero. activation, % at 8.9 µM. hit rate 0.98% among 360,000. AID 540308;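 active = activation above a per-plate cutoff, the mean activation of sample wells on that plate plus 3 SD, cut at about 8% in these data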
# TAAR1 agonist – agonists of human TAAR1; Q96RJ0; CHO RD-HGA16 TAAR1, Fluo-8 calcium fluorescence; vehicle wells 0%, saturating PEA agonist 100%; activation, % at 3 µM; hit rate 0.99% among 360,000;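 active = activation above the mean activation of all test compounds in the run plus 3 SD, cut at about 38% in these data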
#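 Test system: RD-HGA16 (CHO) cells co-expressing Gα16 and hTAAR1 / Benchmarks: DMSO vehicle as 0%, PEA at EC100 as 100% / Repeats: no replicates (n 1) / Measure: % activation from peak over basal fluorescence ratio, DMSO-to-PEA scaled / Timing: 17-24 h plating, Fluo-8 75 min 37 °C, 30 min RT / Technique: kinetic Fluo-8 calcium fluorescence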
# HTR2A ag – mouse HTR2A agonism via beta-arrestin recruitment | CHO-K1 mHTR2A beta-arrestin complementation, luminescence; percent of 30 µM serotonin response | activation, % at 7.6 µM | hit rate 0.66% among 360,000 | AID 624169;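 active = activation above a run cutoff, the mean activation of all tested compounds plus 3 SD, cut at about 14% in these data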
# Beta2AR agonist – human beta-2 adrenergic receptor agonism by FAP; response, % (test concentration not listed); AID 504454; Am2.2-beta2AR cells, FAP receptor internalization, flow cytometry; hit rate 0.43% among 340,000; P07550;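 active = response above a set limit, near 3 SD of response in nonfluorescent compounds, cut at about 42% in these data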
# Numbers stand for hits; n = inactive; x = no result shown. Most compounds without a hit are left out; they make up all but 4.3% or so of the library.
SMILES,MC4R antagonist,TAAR1 antag,MC4R barr agon,TAAR1 agonist,HTR2A ag,Beta2AR agonist
Cc1ccccc1NS(=O)(=O)c1ccc(C(=O)N2CC(C)OC(C)C2)cc1 (configuration not stated),n,n,n,n,n,n
N#Cc1ccc(Oc2ccc(S(=O)(=O)N3CCOCC3)cn2)cc1,n,n,n,n,n,n
Cc1ccc(Nc2nc(NCc3ccccc3)nc3ccsc23)c(C)c1,n,88,n,n,n,x
CC(C)(C)c1csc(NC(=O)C2COc3ccccc3O2)n1 (configuration not stated),n,n,n,n,n,n
CSc1cccc(NC(=O)C2CCN(S(=O)(=O)c3ccc(F)cc3)CC2)c1,n,n,n,n,n,n
Cc1cccc(C(=O)NC(=S)NNC(=O)c2ccccc2Cl)c1,n,107.1,n,147.7,n,n
CCOC(=O)C1=CN(Cc2cccc(-c3cccnc3)c2)S(=O)(=O)N(CC)C1C (configuration not stated),n,n,n,n,n,n
O=C(CSc1nnnn1-c1ccc(Cl)cc1)NC(=O)Nc1ccc2c(c1)OCCO2,n,n,9.3,n,n,n
CCOC(=O)Cc1cc(-c2ccc(OC)cc2)nc2ccc3ccccc3c12,n,n,n,n,n,n
CCOC(=O)c1ccc(NC(=O)c2cn(-c3ccccc3)nc2-c2ccncc2)cc1,n,62.5,n,n,n,n
COC(=O)C(Cc1ccccc1)NC(=O)c1ccc(C)cc1 (configuration not stated),n,n,n,n,n,n
c1ccc(CNc2nc(NCCc3ccncc3)c3sccc3n2)cc1,n,106,n,125,n,x
O=C(COC(=O)COc1cccc(C(F)(F)F)c1)NC(=O)NC1CCCCC1,n,n,8.7,n,n,n
O=C(Nc1ccccc1)c1ccccc1OCC(O)CN1C(=O)c2ccccc2S1(=O)=O (configuration not stated),n,64.7,n,n,n,n
CCCn1c(N)c(N(CCOC)C(=O)c2cc3c(s2)CCC(CC)C3)c(=O)[nH]c1=O (configuration not stated),n,n,n,n,n,n
Cc1cc2nc(-c3ccccc3)c(Cc3cccc(Cl)c3)n2c(C)c1Br,x,n,x,n,n,x
c1csc(CNc2nc(NCC3CCCCC3)c3sccc3n2)c1,n,61,n,43,n,x
Cc1ccccc1CN(c1ccc(C(=O)N2CCc3ccccc3C2)cc1)S(C)(=O)=O,n,51,n,n,n,n
COc1cc2c(cc1NC(=O)Nc1ccc(C)cc1)oc1ccccc12,n,n,n,n,n,n
Cc1cc(N2CCCC2)ccc1/C=C1\NC(=S)N(C)C1=O,n,n,n,51.4,n,n
COc1ccc(-n2c(N)c(-c3nc4ccccc4n3C)sc2=S)cc1,n,n,n,n,n,n
O=C(Nc1ccc(Br)cn1)c1ccc(COc2c(F)c(F)cc(F)c2F)o1,n,n,8.4,n,n,n
CCO[C@@H]1OC(C(=O)N2CCN(Cc3ccc4c(c3)OCO4)CC2)=C[C@H](c2ccc(Br)cc2)[C@H]1CCCO,n,49,n,n,n,n
CCc1c(C)nc(N2CCN(c3ccc(OC)cc3)CC2)[nH]c1=O,n,n,n,n,n,n
O=C(Nc1cc(Br)ccc1O)c1cc(-c2ccc3c(c2)OCO3)on1,n,n,n,n,n,n
SMILES,MC4R antagonist,TAAR1 antag,MC4R barr agon,TAAR1 agonist,HTR2A ag,Beta2AR agonist
O=C(N/N=C\c1cn[nH]c1-c1ccc(Cl)cc1)c1cccs1,n,n,8.8,n,n,n
Cc1c(Nc2cc(Cl)c3nonc3c2[N+](=O)[O-])c(=O)n(-c2ccccc2)n1C,n,n,n,n,n,89
CC(C=NN=C1C(=O)Nc2ccccc21)=Cc1ccccc1,x,n,x,n,x,x
Cc1ccccc1-n1c(C)nnc1SCc1nc2ccccc2s1,n,n,n,n,n,n
COc1ccccc1C(=O)NCCC(=O)NCCc1ccccc1,n,n,n,n,n,n
O=C(Nc1nccs1)c1cc(-c2ccccc2)nn1-c1ccccc1,n,n,n,n,n,n
Cc1cc(-c2nc3ncccc3o2)ccc1NC(=S)NC(=O)C(C)C,n,n,n,n,n,61.9
CCN(Cc1ccccc1)c1ccccc1,n,n,n,n,n,n
COc1ccc2c(c1OC)C(=O)N1c3ccccc3C(=O)N(c3ccccc3F)C21 (configuration not stated),n,66,n,n,n,n
Cc1cc(NC(=O)c2cc(-c3ccccn3)nc3ccccc23)no1,n,n,n,n,n,n
CN(C)CCNC(=O)c1cc2c(s1)-c1ccc(Cl)cc1SC2,n,n,11,n,n,n
CCn1c(=O)c(C(=O)NNC(=O)c2ccccc2)c(O)c2ccccc21,n,n,n,38,n,n
CCOc1cccc(-c2c(C(=O)N/N=C/c3ccco3)nnn2-c2nonc2N)c1,n,x,n,x,n,n
Oc1ccc(Cl)cc1CNCc1ccc(F)c(F)c1,n,n,n,43,n,n
N#C/C=C/N1CCN(C(=O)c2ccco2)CC1,n,n,n,41,n,n
CC(C)C[C@H]1CN=C(Nc2ccccc2)N1CCCCc1ccccc1,n,n,n,42,n,n
CCCCOc1cccc(C(=O)N(Cc2ccccc2)C2CCS(=O)(=O)C2)c1 (configuration not stated),n,n,n,n,n,n
COC(=O)c1cc2c(c3c4cc(C)ccc4n(S(=O)(=O)c4ccc(C)cc4)c13)C(=O)N(Cc1ccc(C(F)(F)F)cc1)C2,x,n,x,n,x,x
COc1ccc(C(=O)N2CCCC(C(=O)O)C2)c2ccccc12 (configuration not stated),n,n,n,n,n,n
OCCC(N1CCOCC1)C(O)(c1ccccc1)c1ccccc1 (configuration not stated),x,n,x,n,x,x
C=CCn1c(SCC(=O)Nc2sccc2C(N)=O)nc2sc(C)c(C)c2c1=O,n,n,n,n,n,n
COc1cccc(-c2cnc3c(NC(C)=O)cc(-c4ccc(C(=O)NC5CC5)cc4)cn23)c1,n,n,8.8,n,n,x
COc1ccc(-c2cc(C(F)F)n3ncc(C(=O)n4ccnc4C)c3n2)cc1,n,n,n,n,n,48.0
Cc1ccc(Cl)cc1N1CCN(C(=O)C2CCN(S(=O)(=O)c3c(C)nn(C)c3C)CC2)CC1,n,77,n,n,n,n
COc1ccccc1-c1cccc(-c2nc(C(=O)Nc3nccs3)cc3c2[C@@H](CCO)N(C(=O)CC2CC2)C3)c1,x,51,x,n,n,x
CCCCCCCCN1C(=O)[C@@H](CC(=O)N2CCN(C(=O)C3CC3)CC2)C[C@@]2(C(=O)OC)C1=C[C@H](C(C)(C)C)O[C@@H]2C,x,n,x,n,x,x
